Data as given in ChEMBL document CHEMBL4354826, “Structure-Based Discovery of SD-36 as a Potent, Selective, and Efficacious PROTAC Degrader of STAT3 Protein” (J Med Chem, 2019).
Active and inactive are the calls of the source. The calls are words filed in the database; no cut-off is given here.

Legend:
[1] = molecular target: T1, Signal transducer and activator of transcription 3 (Homo sapiens, UniProt P40763); assay: Binding affinity to recombinant human His/SUMO-tagged STAT3 (127 to 688 residues) expressed in Escherichia coli Rosetta (DE3) incubated for 1 hr by fluorescence polarization assay
[2] = molecular target: T2, Protein cereblon/Signal transducer and activator of transcription 3 (Homo sapiens, UniProt P40763+Q96SW2); assay: Protac activity at CRBN/STAT3 in human MOLM16 cells assessed as degradation of STAT3 incubated for 4 hrs by Western blot analysis; type: cell-based
Summary of the method: (§1)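 Molm-16 cells treated 4 h with serially diluted compound. Lysates immunoblotted (SDS–PAGE, PVDF, 5% blocker/TBST, chemiluminescence) for total STAT3 and pSTAT3 Y705. DC50 taken as the concentration reducing total STAT3 by 50%.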

[3] = Antiproliferative activity against human MOLM16 cells assessed as reduction in cell viability incubated for 4 days by cell-titer glo luminescent assay; type: functional, cell-based; details: MOLM16, 96 h
Summary of the method: (§2)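 Viability assay: cells incubated with serially diluted compounds for 4 days, viability read by CellTiter-Glo luminescence; IC50 from concentration–response.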

[4] = tested on: SU-DHL-1; assay: Antiproliferative activity against human SUDHL1 cells assessed as reduction in cell viability incubated for 4 days by cell-titer glo luminescent assay; type: functional, cell-based; details: SU-DHL-1, 96 h; summary of the method: as §2
[5] = molecular target: T2, Protein cereblon/Signal transducer and activator of transcription 3; assay: Protac activity at CRBN/STAT3 in human SUDHL1 cells assessed as degradation of STAT3 incubated for 16 hrs by Western blot analysis; type: cell-based
Target sequence in this assay (P40763 whole entry): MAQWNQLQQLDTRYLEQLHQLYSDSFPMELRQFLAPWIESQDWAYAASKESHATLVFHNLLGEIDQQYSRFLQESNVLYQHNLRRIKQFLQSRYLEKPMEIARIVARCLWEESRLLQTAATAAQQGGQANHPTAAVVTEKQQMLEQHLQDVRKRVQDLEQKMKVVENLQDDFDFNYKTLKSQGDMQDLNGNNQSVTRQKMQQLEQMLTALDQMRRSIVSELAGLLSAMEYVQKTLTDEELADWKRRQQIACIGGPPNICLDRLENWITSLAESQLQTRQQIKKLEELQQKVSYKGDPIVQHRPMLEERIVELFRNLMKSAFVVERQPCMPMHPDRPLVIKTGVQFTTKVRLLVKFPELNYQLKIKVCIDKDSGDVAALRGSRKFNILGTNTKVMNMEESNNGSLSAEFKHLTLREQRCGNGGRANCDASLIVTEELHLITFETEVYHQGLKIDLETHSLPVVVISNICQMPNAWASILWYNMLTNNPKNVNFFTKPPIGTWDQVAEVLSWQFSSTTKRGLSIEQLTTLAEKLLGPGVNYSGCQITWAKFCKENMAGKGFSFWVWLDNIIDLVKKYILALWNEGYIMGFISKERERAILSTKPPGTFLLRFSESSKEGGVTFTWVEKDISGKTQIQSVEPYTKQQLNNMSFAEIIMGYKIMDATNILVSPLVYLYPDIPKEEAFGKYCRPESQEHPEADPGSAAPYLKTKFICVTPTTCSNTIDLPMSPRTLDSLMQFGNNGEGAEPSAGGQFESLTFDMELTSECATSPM
Target sequence in this assay (Q96SW2 whole entry): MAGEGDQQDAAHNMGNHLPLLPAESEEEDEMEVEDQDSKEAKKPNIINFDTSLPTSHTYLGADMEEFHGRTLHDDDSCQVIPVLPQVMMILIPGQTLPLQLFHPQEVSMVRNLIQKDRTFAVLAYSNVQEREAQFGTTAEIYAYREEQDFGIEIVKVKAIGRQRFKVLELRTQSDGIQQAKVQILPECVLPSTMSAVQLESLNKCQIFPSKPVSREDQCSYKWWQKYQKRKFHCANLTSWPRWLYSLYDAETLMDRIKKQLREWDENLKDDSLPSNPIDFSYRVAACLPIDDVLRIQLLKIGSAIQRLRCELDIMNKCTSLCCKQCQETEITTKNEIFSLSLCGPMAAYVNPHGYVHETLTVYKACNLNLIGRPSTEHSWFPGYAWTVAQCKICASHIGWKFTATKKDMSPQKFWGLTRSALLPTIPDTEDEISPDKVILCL

[6] = molecular target: T1, Signal transducer and activator of transcription 3; assay: Potency index, ratio of Ki of CJ-887 to Ki of compound for binding affinity to recombinant human His/SUMO-tagged STAT3 (127 to 688 residues) expressed in Escherichia coli Rosetta (DE3) incubated for 1 hr by fluorescence polarization assay
[7] = molecular target: T2, Protein cereblon/Signal transducer and activator of transcription 3; assay: Protac activity at CRBN/STAT3 in human MOLM16 cells assessed as degradation of phosphorylated STAT3 Y705 at 1 uM incubated for 4 hrs by Western blot analysis; type: cell-based; summary of the method: as §1
Target sequence in this assay (P40763 2-770 limits assumed): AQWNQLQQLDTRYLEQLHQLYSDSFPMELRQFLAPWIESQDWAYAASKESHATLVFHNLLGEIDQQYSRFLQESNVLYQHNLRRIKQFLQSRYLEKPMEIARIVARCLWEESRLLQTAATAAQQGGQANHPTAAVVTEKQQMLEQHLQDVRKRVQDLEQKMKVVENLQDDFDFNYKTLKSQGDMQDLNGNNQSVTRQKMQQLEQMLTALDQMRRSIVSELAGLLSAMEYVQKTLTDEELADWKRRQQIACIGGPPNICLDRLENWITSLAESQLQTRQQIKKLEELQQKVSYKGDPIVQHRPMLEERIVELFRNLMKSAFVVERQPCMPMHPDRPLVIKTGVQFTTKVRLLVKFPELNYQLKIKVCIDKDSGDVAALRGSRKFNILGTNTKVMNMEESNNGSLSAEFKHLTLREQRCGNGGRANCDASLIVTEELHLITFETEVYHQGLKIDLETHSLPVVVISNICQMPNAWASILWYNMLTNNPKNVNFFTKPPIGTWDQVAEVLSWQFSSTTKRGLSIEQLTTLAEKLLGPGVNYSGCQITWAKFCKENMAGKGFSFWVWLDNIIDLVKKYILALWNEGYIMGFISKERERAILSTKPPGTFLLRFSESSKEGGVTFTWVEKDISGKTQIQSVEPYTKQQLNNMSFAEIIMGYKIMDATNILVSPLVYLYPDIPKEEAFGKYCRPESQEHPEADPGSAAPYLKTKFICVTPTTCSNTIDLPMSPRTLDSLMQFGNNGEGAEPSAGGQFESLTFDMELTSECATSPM
Target sequence in this assay (Q96SW2 whole entry partner): as the sequence (Q96SW2 whole entry) above

[8] = molecular target: T2, Protein cereblon/Signal transducer and activator of transcription 3; assay: Protac activity at CRBN/STAT3 in human MOLM16 cells assessed as degradation of STAT3 at 1 uM incubated for 4 hrs by Western blot analysis; type: cell-based; summary of the method: as §1
Target sequence in this assay (P40763 2-770 limits assumed): as the sequence (P40763 2-770 limits assumed) above
Target sequence in this assay (Q96SW2 whole entry partner): as the sequence (Q96SW2 whole entry) above

[9] = molecular target: T2, Protein cereblon/Signal transducer and activator of transcription 3; assay: Protac activity at CRBN/STAT3 in human SUDHL1 cells assessed as degradation of phosphorylated STAT3 Y705 upto 5 uM incubated for 16 hrs by Western blot analysis; type: cell-based
Target sequence in this assay (P40763 2-770 limits assumed): as the sequence (P40763 2-770 limits assumed) above
Target sequence in this assay (Q96SW2 whole entry partner): as the sequence (Q96SW2 whole entry) above

[10] = molecular target: T2, Protein cereblon/Signal transducer and activator of transcription 3; assay: Protac activity at CRBN/STAT3 in human SUDHL1 cells assessed as degradation of STAT3 upto 5 uM incubated for 16 hrs by Western blot analysis; type: cell-based
Target sequence in this assay (P40763 2-770 limits assumed): as the sequence (P40763 2-770 limits assumed) above
Target sequence in this assay (Q96SW2 whole entry partner): as the sequence (Q96SW2 whole entry) above

[11] = molecular target: T2, Protein cereblon/Signal transducer and activator of transcription 3; assay: Protac activity at CRBN/STAT3 in human MOLM16 cells assessed as degradation of phosphorylated STAT3 Y705 upto 10 uM incubated for 4 hrs by Western blot analysis; type: cell-based; summary of the method: as §1
Target sequence in this assay (P40763 2-770 limits assumed): as the sequence (P40763 2-770 limits assumed) above
Target sequence in this assay (Q96SW2 whole entry partner): as the sequence (Q96SW2 whole entry) above

[12] = molecular target: T2, Protein cereblon/Signal transducer and activator of transcription 3; assay: Protac activity at CRBN/STAT3 in human MOLM16 cells assessed as degradation of STAT3 up to 10 uM incubated for 4 hrs by Western blot analysis; type: cell-based; summary of the method: as §1
Target sequence in this assay (P40763 2-770 limits assumed): as the sequence (P40763 2-770 limits assumed) above
Target sequence in this assay (Q96SW2 whole entry partner): as the sequence (Q96SW2 whole entry) above

T1 sequence (P40763 whole entry, the tested form may be a part): as the sequence (P40763 whole entry) above

Row | SMILES | DC50 [2] | IC50 [3] | further results
1 | CC(=O)N1CC[C@H]2CC[C@@H](C(=O)N[C@@H](CCC(N)=O)C(=O)NC(c3ccccc3)c3ccccc3)N2C(=O)[C@@H](NC(=O)/C=C(\C)c2ccc(C(F)(F)P(=O)(O)O)cc2)C1 | – | – | Ki [1]: 164 nM
2 | CNC(=O)[C@H](CCC(N)=O)NC(=O)[C@@H]1CC[C@@H]2CCN(C(=O)CCCCCC#Cc3cccc4c3CN(C3CCC(=O)NC3=O)C4=O)C[C@H](NC(=O)c3cc4cc(C(F)(F)P(=O)(O)O)ccc4[nH]3)C(=O)N21 (some centres undefined) | 640 nM | 226 nM | IC50 [4]: > 10000 nM; DC50 [5]: 890 nM
3 | NC(=O)CC[C@H](NC(=O)[C@@H]1CC[C@@H]2CCN(C(=O)c3cnn(CCCC#Cc4cccc5c4CN(C4CCC(=O)NC4=O)C5=O)c3)C[C@H](NC(=O)c3cc4cc(C(F)(F)P(=O)(O)O)ccc4[nH]3)C(=O)N21)C(=O)NC(c1ccccc1)c1ccccc1 (some centres undefined) | 180 nM | 241 nM | –
4 | NC(=O)CC[C@H](NC(=O)[C@@H]1CC[C@@H]2CCN(C(=O)CCCCCC#Cc3ccc4c(c3)C(=O)N(C3CCC(=O)NC3=O)C4)C[C@H](NC(=O)c3cc4cc(C(F)(F)P(=O)(O)O)ccc4[nH]3)C(=O)N21)C(=O)NC(c1ccccc1)c1ccccc1 (some centres undefined) | 360 nM | 711 nM | –
5 | NC(=O)CC[C@H](NC(=O)[C@@H]1CC[C@@H]2CCN(C(=O)CCCCCC#Cc3cccc4c3CN(C3CCC(=O)NC3=O)C4=O)C[C@H](NC(=O)c3cc4cc(C(F)(F)P(=O)(O)O)ccc4[nH]3)C(=O)N21)C(=O)NCc1ccccc1 (some centres undefined) | 220 nM | 210 nM | IC50 [4]: 3240 nM; DC50 [5]: 55 nM
6 | NC(=O)CC[C@H](NC(=O)[C@@H]1CC[C@@H]2CCCC[C@H](NC(=O)c3cc4cc(C(F)(F)P(=O)(O)O)ccc4[nH]3)C(=O)N21)C(=O)NCc1ccccc1 | – | – | Ratio Ki [6]: 7; Ki [1]: 7 nM
7 | NC(=O)CC[C@H](NC(=O)[C@@H]1CC[C@@H]2CCN(C(=O)CCCCC#Cc3cccc4c3CN(C3CCC(=O)NC3=O)C4=O)C[C@H](NC(=O)c3cc4cc(C(F)(F)P(=O)(O)O)ccc4[nH]3)C(=O)N21)C(=O)NC(c1ccccc1)c1ccccc1 (some centres undefined) | 260 nM | 78 nM | –
8 | NC(=O)CC[C@H](NC(=O)[C@@H]1CC[C@@H]2CCN(C(=O)CCCC#Cc3cccc4c3CN(C3CCC(=O)NC3=O)C4=O)C[C@H](NC(=O)c3cc4cc(C(F)(F)P(=O)(O)O)ccc4[nH]3)C(=O)N21)C(=O)NC(c1ccccc1)c1ccccc1 (some centres undefined) | 2630 nM | 950 nM | Activity [2]: Dose-dependent effect; Activity [7]: inactive; Activity [8]: inactive
9 | NC(=O)CC[C@H](NC(=O)[C@@H]1CC[C@@H]2CCN(C(=O)CCCCCCCCC#Cc3cccc4c3CN(C3CCC(=O)NC3=O)C4=O)C[C@H](NC(=O)c3cc4cc(C(F)(F)P(=O)(O)O)ccc4[nH]3)C(=O)N21)C(=O)NC(c1ccccc1)c1ccccc1 (some centres undefined) | 150 nM | 42 nM | –
10 | NC(=O)CC[C@H](NC(=O)[C@@H]1CC[C@@H]2CCN(C(=O)OCCCCC#Cc3cccc4c3CN(C3CCC(=O)NC3=O)C4=O)C[C@H](NC(=O)c3cc4cc(C(F)(F)P(=O)(O)O)ccc4[nH]3)C(=O)N21)C(=O)NC(c1ccccc1)c1ccccc1 (some centres undefined) | 240 nM | 128 nM | IC50 [4]: 2370 nM; DC50 [5]: 49 nM
11 | NC(=O)CC[C@H](NC(=O)[C@@H]1CC[C@@H]2CCN(C(=O)CCCCCC#Cc3ccc4c(c3)CN(C3CCC(=O)NC3=O)C4=O)C[C@H](NC(=O)c3cc4cc(C(F)(F)P(=O)(O)O)ccc4[nH]3)C(=O)N21)C(=O)NC(c1ccccc1)c1ccccc1 (some centres undefined) | 410 nM | 104 nM | –
12 | NC(=O)CC[C@H](NC(=O)[C@@H]1CC[C@@H]2CCN(C(=O)CCCCCCC#Cc3cccc4c3CN(C3CCC(=O)NC3=O)C4=O)C[C@H](NC(=O)c3cc4cc(C(F)(F)P(=O)(O)O)ccc4[nH]3)C(=O)N21)C(=O)NC(c1ccccc1)c1ccccc1 (some centres undefined) | 90 nM | 25 nM | –
13 | NC(=O)CC[C@H](NC(=O)[C@@H]1CC[C@@H]2CCN(C(=O)CCCCCCNc3cccc4c3CN(C3CCC(=O)NC3=O)C4=O)C[C@H](NC(=O)c3cc4cc(C(F)(F)P(=O)(O)O)ccc4[nH]3)C(=O)N21)C(=O)NC(c1ccccc1)c1ccccc1 (some centres undefined) | 90 nM | 59 nM | –
14 | C/C(=C\C(=O)N[C@H]1CN(C(=O)CCCCCC#Cc2cccc3c2CN(C2CCC(=O)NC2=O)C3=O)CC[C@H]2CC[C@@H](C(=O)N[C@@H](CCC(N)=O)C(=O)NC(c3ccccc3)c3ccccc3)N2C1=O)c1ccc(C(F)(F)P(=O)(O)O)cc1 (some centres undefined) | 4450 nM | 1250 nM | Activity [9]: inactive; Activity [10]: inactive; IC50 [4]: > 10000 nM; DC50 [5]: > 10000 nM
15 | CC(=O)N1CC[C@H]2CC[C@@H](C(=O)N[C@@H](CCC(N)=O)C(=O)NC(c3ccccc3)c3ccccc3)N2C(=O)[C@@H](NC(=O)c2cc3cc(CP(=O)(O)O)ccc3[nH]2)C1 | – | – | Ki [1]: 584 nM
16 | NC(=O)CC[C@H](NC(=O)[C@@H]1CC[C@@H]2CCN(C(=O)N3CCC(CCC#Cc4cccc5c4CN(C4CCC(=O)NC4=O)C5=O)CC3)C[C@H](NC(=O)c3cc4cc(C(F)(F)P(=O)(O)O)ccc4[nH]3)C(=O)N21)C(=O)NC(c1ccccc1)c1ccccc1 (some centres undefined) | 180 nM | 99 nM | –
17 | NC(=O)CC[C@H](NC(=O)[C@@H]1CC[C@@H]2CCN(C(=O)CCCCCC#Cc3cccc4c3CN(C3CCC(=O)NC3=O)C4=O)C[C@H](NC(=O)c3cc4cc(OP(=O)(O)O)ccc4[nH]3)C(=O)N21)C(=O)NC(c1ccccc1)c1ccccc1 (some centres undefined) | > 10000 nM | > 2000 nM | Activity [11]: inactive; Activity [12]: inactive
18 | CN1CC[C@H]2CC[C@@H](C(=O)N[C@@H](CCC(N)=O)C(=O)NCc3ccccc3)N2C(=O)[C@@H](NC(=O)c2cc3cc(C(F)(F)P(=O)(O)O)ccc3[nH]2)C1 | – | – | Ki [1]: 14 nM
19 | NC(=O)CC[C@H](NC(=O)[C@@H]1CC[C@@H]2CCCC[C@H](NC(=O)c3cc4cc(OP(=O)(O)O)ccc4[nH]3)C(=O)N21)C(=O)NCc1ccccc1 | – | – | Ratio Ki [6]: 2; Ki [1]: 25 nM
20 | NC(=O)CC[C@H](NC(=O)[C@@H]1CC[C@@H]2CCN(C(=O)CCCCCC#Cc3cccc4c3CN(C3CCC(=O)NC3=O)C4=O)C[C@H](NC(=O)c3cc4cc(CP(=O)(O)O)ccc4[nH]3)C(=O)N21)C(=O)NC(c1ccccc1)c1ccccc1 (some centres undefined) | > 10000 nM | > 2000 nM | Activity [11]: inactive; Activity [12]: inactive
21 | NC(=O)CC[C@H](NC(=O)[C@@H]1CC[C@@H]2CCN(C(=O)CCCn3cc(C#Cc4cccc5c4CN(C4CCC(=O)NC4=O)C5=O)cn3)C[C@H](NC(=O)c3cc4cc(C(F)(F)P(=O)(O)O)ccc4[nH]3)C(=O)N21)C(=O)NC(c1ccccc1)c1ccccc1 (some centres undefined) | 250 nM | 232 nM | –
22 | NC(=O)CC[C@H](NC(=O)[C@@H]1CC[C@@H]2CCN(C(=O)CC(=O)N3CCC(C#Cc4cccc5c4CN(C4CCC(=O)NC4=O)C5=O)CC3)C[C@H](NC(=O)c3cc4cc(C(F)(F)P(=O)(O)O)ccc4[nH]3)C(=O)N21)C(=O)NC(c1ccccc1)c1ccccc1 (some centres undefined) | 380 nM | 67 nM | –
23 | CC(=O)N1CC[C@H]2CC[C@@H](C(=O)N[C@@H](CCC(N)=O)C(=O)NC(c3ccccc3)c3ccccc3)N2C(=O)[C@@H](NC(=O)c2cc3cc(OP(=O)(O)O)ccc3[nH]2)C1 | – | – | Ki [1]: 33 nM
24 | CN1CC[C@H]2CC[C@@H](C(=O)N[C@@H](CCC(N)=O)C(=O)NC(c3ccccc3)c3ccccc3)N2C(=O)[C@@H](NC(=O)c2cc3cc(C(F)(F)P(=O)(O)O)ccc3[nH]2)C1 | – | – | Ki [1]: 12 nM
25 | NC(=O)CC[C@H](NC(=O)[C@@H]1CC[C@@H]2CCN(C(=O)CCCCCCCc3cccc4c3CN(C3CCC(=O)NC3=O)C4=O)C[C@H](NC(=O)c3cc4cc(C(F)(F)P(=O)(O)O)ccc4[nH]3)C(=O)N21)C(=O)NC(c1ccccc1)c1ccccc1 (some centres undefined) | 160 nM | 63 nM | –
26 | NC(=O)CC[C@H](NC(=O)[C@@H]1CC[C@@H]2CCN(CCCCCCC#Cc3cccc4c3CN(C3CCC(=O)NC3=O)C4=O)C[C@H](NC(=O)c3cc4cc(C(F)(F)P(=O)(O)O)ccc4[nH]3)C(=O)N21)C(=O)NC(c1ccccc1)c1ccccc1 (some centres undefined) | 650 nM | 147 nM | IC50 [4]: > 10000 nM; DC50 [5]: 919 nM
27 | NC(=O)CC[C@H](NC(=O)[C@@H]1CC[C@@H]2CCN(C(=O)CCN3CCC(C#Cc4cccc5c4CN(C4CCC(=O)NC4=O)C5=O)CC3)C[C@H](NC(=O)c3cc4cc(C(F)(F)P(=O)(O)O)ccc4[nH]3)C(=O)N21)C(=O)NC(c1ccccc1)c1ccccc1 (some centres undefined) | 2470 nM | 360 nM | –
28 | CC(=O)N1CC[C@H]2CC[C@@H](C(=O)N[C@@H](CCC(N)=O)C(=O)NCc3ccccc3)N2C(=O)[C@@H](NC(=O)c2cc3cc(C(F)(F)P(=O)(O)O)ccc3[nH]2)C1 | – | – | Ki [1]: 14 nM
